Results as given in the EternaBench riboswitch data.

Test system: MS2 coat protein
Assay: apparent Kd, MS2 coat protein; higher = weaker binding; RNA-MaP array; tryptophan 2.4 mM where present
Outline: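 Stalled E. coli RNA polymerase transcribed each design on Illumina sequencing-chip clusters. The clusters were titrated with SNAP-549-labelled MS2 coat protein, starting at 0.7 or 1.5 nM and doubling up to 3 µM, first without ligand and then with constant ligand, in 100 mM Tris-HCl pH 7.5, 80 mM KCl, 4 mM MgCl2, BSA, DTT, yeast tRNA and Tween-20. Green signal was normalised to red-channel RNA signal and to the control-cluster median Fmax. The apparent Kd is the median of filtered binding-curve fits made for each cluster.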

[1] = designed as: ON switch for tryptophan, no ligand
[2] = ligand present: tryptophan, designed as: ON switch for tryptophan
[3] = designed as: OFF switch for tryptophan, no ligand
[4] = ligand present: tryptophan, designed as: OFF switch for tryptophan

Sequence	apparent Kd [1] [nM]	apparent Kd [2] [nM]	apparent Kd [3] [nM]	apparent Kd [4] [nM]
AAGCGGGCGACGGCCGCCACUUGCCUGUAAUUAGAGAAGGCACAUGAGGAUCACCCAUGUCCCGCAAGGACCGGGUUGCCUCACU	417	84.5	–	–
AACAUGAGGAUCACCCAUGUCCCAUGUGAACGAGGACCGGUACGGCCGCCACUCGACCGAGGCGGCACAUGAGGAUCACCCACAU	234	608	–	–
GGCACAUAGUCGGCCGCCACUAGUGGGAAAUGGGAGAACAUGAGGAUCACCCAUGUAGCGUAGCCUAGGACCGGGACUAUGUGCC	–	–	160	156
UAUCGUCAGACGGCCGCCACUAGUACAUGAGGAUCACCCAUGUAGGUCCUAGAUUCCUCAUGAUCUAGGACCGGGUCUGACGAAU	–	–	39	23
ACGUGGAAAAUUUGUGGUGCUGCCUCAGGCCGAGGACCGGUACGGCCGCCACUCGUACAUGAGGAUCACCCAUGUCGAGUCACUG	–	–	25.4	22.2
AUUCAUGGAAACAUGACAUACAUAUCCGGUCGAGGACCGGUACGGCCGCCACUCGUUUGGAGGCACAUGAGGAUCACCCAUGUUA	23.9	25.9	–	–
ACAUGAGGAUCACCCAUGUGUGUAAAUCCUCGAGGACCGGUACGGCCGCCACUCGAUUGAGUGUAAGUUGAAUGUAACAUUCAAC	96.2	30.1	–	–
GGUUACUCUACGGCCGCCACUGAAAAGUAAAUAUUAAUGUACAUGACAUGAGGAUCACCCAUGUACAGGACCGGGUAGUGUAACC	84.2	21.5	–	–
UGUGUAAUUGUCUGGUAGAUUUAUUUUUUUCGAGGACCGGUACGGCCGCCACUCGUUAUUUACAUGAGGAUCACCCAUGUUAGCU	–	–	12.9	12.9
CAUGUGAAAAUAAGAAGAAGAAGAAUAAAUCGAGGACCGGUACGGCCGCCACUCGUCGAAUCACAUGAGGAUCACCCAUGUAGCC	–	–	65.1	50.9
GGUAACUCUACGGCCGCCACUGAACAUGAGGAUCACCCAUGUAAUGUUCAGAUUUUUUUUUUUUACAGGACCGGGUAGUGUUACC	178	118	–	–
GGUGUAAUUGACUCUUUGUUUUAUUUGUAACGAGGACCGGUACGGCCGCCACUCGAUAUUCACAUGAGGAUCACCCAUGUUAGCU	–	–	20.1	20.4
GGUAUGUAUUCGGAAACGAAUGCAUACCAACGAGGACCGGUACGGCCGCCACUCGGGCCGUGAUCACAUGAGGAUCACCCAUGUA	–	–	40.2	92.7
GUGUACAUGAGGAUCACCCAUGUCGAGUUACGAGGACCGGUACGGCCGCCACUCGGCGGCUCGACACGGAUAGCGAUGCGUUGCU	–	–	43.6	110
AGAUUCGACACGGCCGCCACUUGUGGUGGAUUAUCCUGUGUCGAACAUGAGGAUCACCCAUGUACAAGGACCGGGUGUUGAGUCU	–	–	136	73.9
GCUACAUGAGGAUCACCCAUGUAUGCGAGCCGAGGACCGGUACGGCCGCCACUCGCUUAACAUGAGGAUCACCCAUGUUGCUCGG	40.9	43.6	–	–
UAGUUGUAGUCGGCCGCCACUGUGAGCAUGGUUAACAUGAGGAUCACCCAUGUCCCGUACUAUAACAGGACCGGGACGUAGUUGC	48.1	22.9	–	–
UUACACAUCUCGGCCGCCACUGGCUUCAAAAUAAUGUGUACAUGAGGAUCACCCAUGUCCGAGCUCAGGACCGGGAGCAAAGAAG	26.7	27.1	–	–
UUAUAAGUACCGGUCCUCAGAUCCUCAUGACGAGGACCGGUACGGCCGCCACUCGAAACAUGAGGAUCACCCAUGUAAUAAUAAC	–	–	37.2	18.2
UUAUAAGUACCGGUCCUCAGAUCCUCAUGACGAGGACCGGUACGGCCGCCACUCGAAACAUGAGGAUCACCCAUGUAAUAACACU	–	–	23.1	19.9
GGAGUAGGAAACUAUUCCAAUCCUCGUGAACGAGGACCGGUACGGCCGCCACUCGAUAAAUAAAUACAUGAGGAUCACCCAUGUA	–	–	24.4	50.2
CAUGGCUGUGCGGCCGCCACUGGCUCAUCCUGCAUUACAUGAGGAUCACCCAUGUUGCGGCCUCCCAGGACCGGGCAUAGCCUGA	300	139	–	–
GCUAGGUCUACGGCCGCCACUAGACAUGGGUAAGACAUGAGGAUCACCCAUGUACUACGAGUGCAUAGGACCGGGUAGACCUAGC	326	53.5	–	–
CUAGACUGUGCGGCCGCCACUGGCUCAUCCUGCAUUACAUGAGGAUCACCCAUGUUGCGGCCUCCCAGGACCGGGCAUAGUCUGC	329	105	–	–
AGUUCCAGGUCGGCCGCCACUGGCGUGGCCGGUCCUCGGACUUACAUGAGGAUCACCCAUGUGAACAGGACCGGGACCGCAUGGG	–	–	36.9	28.7
CACAGUGCGAAAUUGAAACCGCACGAUCCUCGAGGACCGGUACGGCCGCCACUCGCGCGGGUCGUACAUGAGGAUCACCCAUGUC	262	371	–	–
